Reference: ChEMBL document CHEMBL1131567, “Ethnobotanical-directed discovery of the antihyperglycemic properties of cryptolepine: its isolation from Cryptolepis sanguinolenta, synthesis, and in vitro and in vivo activities” (1998)
“And” between values parts separate entries of the source, which are not always exact repeats. Equal entries are not always repeated.

Legend:
Mus musculus [1] = experiment: Food intake in C57BL/ks Mice expressed as gram/mouse/day and the observation made at 0 -24 Hrs, when administered at a dose of 30 mg/kg; type: functional
Summary of the method: (§1)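 Lean C57BL/ks mice dosed at 30 mg/kg/day, with vehicle control, n = 8. Plasma glucose measured predose and on day 3. Body weight recorded at 0, 24 and 48 h; food intake per mouse per day over 0-24 and 24-48 h. Vehicle comparison by Student's t-test.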

Mus musculus [2] = experiment: Food intake in C57BL/ks Mice expressed as gram/mouse/day and the observation made at 24-48 Hrs, when administered at a dose of 30 mg/kg; type: functional; summary of the method: as §1
Mus musculus [3] = experiment: Food intake in db/db Mice expressed as gram/mouse/day and the observation made at 0 - 24 Hrs, in db/db mice administered at a dose of 20 mg/kg; type: functional
Mus musculus [4] = experiment: Food intake in db/db Mice expressed as gram/mouse/day and the observation made at 0 - 24 Hrs, in db/db mice administered at a dose of 30 mg/kg; type: functional
Summary of the method: (§2)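 Male C57BL/Ks-db/db mice, 8-9 weeks old, housed 4/cage at 22 °C with chow and water ad libitum. Mice with tail-vein plasma glucose of 350-600 mg/dL were grouped at eight per group with matched mean glucose. Oral gavage once daily for 1 or 2 days at 30 or 100 mg/kg, with vehicle control. Body weight and cage food consumption measured after 24-27 h.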

Mus musculus [5] = experiment: Food intake in db/db Mice expressed as gram/mouse/day and the observation made at 24 - 48 Hrs, in db/db mice administered at a dose of 20 mg/kg; type: functional
Mus musculus [6] = experiment: Food intake in db/db Mice expressed as gram/mouse/day and the observation made at 24 - 48 Hrs, in db/db mice administered at a dose of 30 mg/kg; type: functional; summary of the method: as §2
Mus musculus [7] = species: Mus musculus; experiment: Food intake in db/db Mice expressed as gram/mouse/day and the observed after 48 hr.; type: functional; summary of the method: as §2
Mus musculus [8] = experiment: Mean body weight expressed as grams/mouse (C57BL/ks) at 48hrs, when given at 30 mg/kg; type: functional; summary of the method: as §1
Mus musculus [9] = experiment: Compound was evaluated for the in vivo effects on plasma glucose concentrations in db/db mice administered at a dose of 20 mg/kg mean body weight expressed as grams/mouse at 0 hr; type: functional
Mus musculus [10] = experiment: Compound was evaluated for the in vivo effects on plasma glucose concentrations in db/db mice administered at a dose of 20 mg/kg mean body weight expressed as grams/mouse at 24 hr; type: functional
Mus musculus [11] = experiment: Compound was evaluated for the in vivo effects on plasma glucose concentrations in db/db mice administered at a dose of 30 mg/kg mean body weight expressed as grams/mouse at 0 hr; type: functional; summary of the method: as §2
Mus musculus [12] = experiment: Compound was evaluated for the in vivo effects on plasma glucose concentrations in db/db mice administered at a dose of 30 mg/kg mean body weight expressed as grams/mouse at 24 hr; type: functional; summary of the method: as §2
Mus musculus [13] = experiment: Mean body weight expressed as grams/mouse at 0hrs, when given at 100 mg/kg; type: functional; summary of the method: as §2
Mus musculus [14] = experiment: Mean body weight expressed as grams/mouse at 24hrs, when given at 100 mg/kg; type: functional; summary of the method: as §2
Mus musculus [15] = experiment: Mean body weight expressed as grams/mouse (C57BL/ks) at 0hrs, when given at 30 mg/kg; type: functional; summary of the method: as §1
Mus musculus [16] = experiment: Mean body weight expressed as grams/mouse (C57BL/ks) at 24hrs, when given at 30 mg/kg; type: functional; summary of the method: as §1
Mus musculus [17] = experiment: Effect when given at 30 mg/kg in (C57BL/ks) mouse,Predose; type: functional; summary of the method: as §1
Mus musculus [18] = experiment: Effect when given at 30 mg/kg in (C57BL/ks) mouse, after day 3; type: functional; summary of the method: as §1
Mus musculus [19] = experiment: Effect when given at 30 mg/kg in (db/db)mice,3 days postdose; type: functional
Summary of the method: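 db/db mice, eight per group with matched initial glucose, dosed orally by gavage once daily with vehicle or 30 mg/kg. Tail-vein blood taken predose and 3 h postdosing. Plasma glucose measured colorimetrically by glucose oxidase assay. Groups compared with vehicle by ANOVA and Fisher's post-hoc test.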

Rattus norvegicus [20] = experiment: […] effect of drug administration on Body weight in Fructose fed STZ-treated rats, after 24 hr (Treatment group - Fructose/STZ + cryptoline HCl, 30 mg/kg); type: functional; conditions: in the assay text read “on day 3” for “after 24 hr”
Summary of the method: (§3)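 Male Sprague-Dawley rats, 8 weeks old, given STZ 55 mg/kg iv and a 60% fructose diet for 1 week. Rats with serum glucose of 250-350 mg/dL were sorted into matched groups (n = 14). Oral gavage once daily for 3 days with vehicle or 30 mg/kg in 2% DMSO, 10 mL/kg. Noninjected chow-fed vehicle controls (n = 19). Body weight and cage food consumption recorded daily.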

Rattus norvegicus [21] = experiment: […] effect of drug administration on Body weight in Fructose fed STZ-treated rats, pre dose ((Treatment group - Fructose/STZ + cryptoline HCl, 30 mg/kg); type: functional; summary of the method: as §3
Rattus norvegicus [22] = experiment: […] effect of drug administration on food consumption in Fructose fed STZ-treated rats (Treatment group - Fructose/STZ + cryptoline HCl, 30 mg/kg); type: functional; summary of the method: as §3
Mus musculus [23] = experiment: In vivo plasma glucose lowering in db/db mice, given at 100 mg/kg in mouse, after 3 hr
Mus musculus [24] = experiment: In vivo plasma glucose lowering in db/db mice, given at 100 mg/kg in mouse, after 24 hr
Mus musculus [25] = species: Mus musculus; experiment: Food intake in db/db Mice expressed as gram/mouse/day and the observation made is after 48 hr.; type: functional; summary of the method: as §2

C[n+]1c2ccccc2cc2[n-]c3ccccc3c21.Cl [CRYPTOLEPINE HYDROCHLORIDE]
Food intake (Mus musculus [1]): 2.7 g mouse-1 day-1
Food intake (Mus musculus [2]): 2.3 g mouse-1 day-1
Food intake (Mus musculus [3]): 3.3 g mouse-1 day-1
Food intake (Mus musculus [4]): 2.4 g mouse-1 day-1
Food intake (Mus musculus [5]): 3.8 g mouse-1 day-1
Food intake (Mus musculus [6]): 2.4 g mouse-1 day-1
Food intake (Mus musculus [7]): 0.9 g mouse-1 day-1
Mean body weight (Mus musculus [8]): 22.7 g mouse-1
Mean body weight (Mus musculus [9]): 38 g mouse-1 and 37.4 g mouse-1
Mean body weight (Mus musculus [10]): 37.9 g mouse-1
Mean body weight (Mus musculus [11]): 37 g mouse-1 and 35.5 g mouse-1
Mean body weight (Mus musculus [12]): 36.9 g mouse-1
Mean body weight (Mus musculus [13]): 41 g mouse-1
Mean body weight (Mus musculus [14]): 39.8 g mouse-1
Mean body weight (Mus musculus [15]): 23.7 g mouse-1
Mean body weight (Mus musculus [16]): 23.3 g mouse-1
Change of predose (Mus musculus [17]): 184 mg/dL
Change of predose (Mus musculus [18]): 171 mg/dL
Change of predose (Mus musculus [19]): 358 mg/dL
Body weight (Rattus norvegicus [20]): 223 g
Body weight (Rattus norvegicus [21]): 201 g
Food intake (Rattus norvegicus [22]): 18 g/day
Change of predose (Mus musculus [23]): -16.4%
Change of predose (Mus musculus [24]): -43.1%

C[n+]1c2ccccc2cc2[nH]c3ccccc3c21.[I-] [CRYPTOLEPTINE IODIDE]
Food intake (Mus musculus [25]): 1 g mouse-1 day-1
Mean body weight (Mus musculus [13]): 42.7 g mouse-1
Mean body weight (Mus musculus [14]): 41.9 g mouse-1
Change of predose (Mus musculus [23]): -11.5%
Change of predose (Mus musculus [24]): -22.5%

C[n+]1c2ccccc2cc2[n-]c3ccccc3c21 [CRYPTOLEPINE]
Food intake (Mus musculus [25]): 1 g mouse-1 day-1
Mean body weight (Mus musculus [13]): 39.4 g mouse-1
Mean body weight (Mus musculus [14]): 38.7 g mouse-1
Change of predose (Mus musculus [23]): -19.7%
Change of predose (Mus musculus [24]): -30%

Cn1c2ccccc2c2nc3ccccc3cc21
Food intake (Mus musculus [25]): 4.4 g mouse-1 day-1
Mean body weight (Mus musculus [13]): 41.4 g mouse-1
Mean body weight (Mus musculus [14]): 42 g mouse-1
Change of predose (Mus musculus [23]): 15.3%
Change of predose (Mus musculus [24]): 14.1%
